In ChEMBL document CHEMBL3526048, “In vitro metabolism of rivoglitazone, a novel peroxisome proliferator-activated receptor γ agonist, in rat, monkey, and human liver microsomes and freshly isolated hepatocytes” (Drug Metab Dispos, 2011):

Tests used:
Cytochrome P450 2C9 [1] = biological target: T1, Cytochrome P450 2C9 (Homo sapiens, UniProt P11712); assay: Activity of human CYP2C9 expressed in microsomes isolated from baculovirus infected insect cell assessed as enzyme-mediated 5-(4-((6-hydroxy-1-methyl-1H-benzo[d]imidazol-2-yl)methoxy)benzyl)thiazolidine-2,4-dione formation at 20 uM after 2 hrs by radio-HPLC/LC-MS/MS analysis in presence of NADPH-generating system and NADPH-generating system/SAM; format: ADME
T1 sequence (P11712 whole entry): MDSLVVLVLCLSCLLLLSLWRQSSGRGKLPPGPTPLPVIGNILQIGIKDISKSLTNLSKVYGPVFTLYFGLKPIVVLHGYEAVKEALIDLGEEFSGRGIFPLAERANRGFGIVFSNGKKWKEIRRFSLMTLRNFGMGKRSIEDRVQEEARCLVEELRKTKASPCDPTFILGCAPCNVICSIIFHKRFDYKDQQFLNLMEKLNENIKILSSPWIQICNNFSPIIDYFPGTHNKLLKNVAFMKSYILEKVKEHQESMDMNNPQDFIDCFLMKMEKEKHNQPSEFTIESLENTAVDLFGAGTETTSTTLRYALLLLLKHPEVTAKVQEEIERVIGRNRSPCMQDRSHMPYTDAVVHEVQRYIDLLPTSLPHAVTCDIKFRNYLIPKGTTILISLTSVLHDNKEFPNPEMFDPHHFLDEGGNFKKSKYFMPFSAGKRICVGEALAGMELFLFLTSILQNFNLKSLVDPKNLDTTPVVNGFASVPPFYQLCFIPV

[2] = biological target: T2, UDP-glucuronosyltransferase 1A1 (Homo sapiens, UniProt P22309); assay: Activity of human UGT1A1 expressed in microsomes isolated from baculovirus infected insect cell assessed as enzyme-mediated (2S,3S,4S,5R,6R)-6-((1-carboxy-2-(4-((6-methoxy-1-methyl-1H-benzo[d]imidazol-2-yl)methoxy)phenyl)ethylthio)carbonylamino)-3,4,5-trihydroxytetrahydro-2H-pyran-2-carboxylic acid formation at 20 uM after 4 hrs by radio-HPLC/LC-MS/MS analysis in presence of UDPGA; format: ADME
T2 sequence (P22309 whole entry): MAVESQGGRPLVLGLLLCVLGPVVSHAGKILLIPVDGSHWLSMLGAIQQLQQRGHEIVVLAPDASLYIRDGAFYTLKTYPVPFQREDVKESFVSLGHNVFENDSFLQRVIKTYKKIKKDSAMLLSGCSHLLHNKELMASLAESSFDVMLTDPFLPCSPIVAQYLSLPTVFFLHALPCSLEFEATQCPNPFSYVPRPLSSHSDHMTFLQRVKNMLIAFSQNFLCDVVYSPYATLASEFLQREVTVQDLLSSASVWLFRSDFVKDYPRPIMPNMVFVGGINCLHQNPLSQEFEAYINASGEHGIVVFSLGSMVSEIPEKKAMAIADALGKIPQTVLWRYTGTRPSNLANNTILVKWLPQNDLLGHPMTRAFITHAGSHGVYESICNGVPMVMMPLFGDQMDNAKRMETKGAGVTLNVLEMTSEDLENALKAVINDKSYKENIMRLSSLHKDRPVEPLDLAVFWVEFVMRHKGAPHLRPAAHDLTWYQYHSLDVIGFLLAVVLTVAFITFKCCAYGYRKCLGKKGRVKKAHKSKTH
Method in brief: (§1)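 Alamethicin (50 μg/mg protein, 15 min on ice) pretreated expressed human UGT microsomes (1 mg/ml protein) from baculovirus-infected insect cells. Incubation with [¹⁴C]rivoglitazone (20 μM) in 100 mM Tris-HCl (pH 7.5) with 10 mM MgCl₂, started by 5 mM UDPGA, 4 h at 37°C with shaking. UGT insect-cell control supersomes were run alongside. Acetonitrile stop, concentrated supernatant analysed by radio-HPLC, LC-MS and LC-MS/MS.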

[3] = Drug metabolism in human hepatocytes assessed as formation of 3-(4-((6-methoxy-1-methyl-1H-benzo[d]imidazol-2-yl)methoxy)phenyl)-2-(methylthio)propanamide at 30 uM after 3 hrs by radio-HPLC/LC-MS/MS analysis in presence of NADPH-generating system/SAM; format: ADME, cell-based, Hepatocyte
Cytochrome P450 3A4 = Cytochrome P450 3A4 (Homo sapiens, UniProt P08684); assay: Activity of human CYP3A4 expressed in microsomes isolated from baculovirus infected insect cell assessed as enzyme-mediated 2-amino-3-((1-carboxy-2-(4-((6-methoxy-1-methyl-1H-benzo[d]imidazol-2-yl)methoxy)phenyl)ethyl)disulfanyl)propanoic acid formation at 20 uM after 2 hrs by radio-HPLC/LC-MS/MS analysis; format: ADME
Cytochrome P450 3A4, sequence (P08684 whole entry): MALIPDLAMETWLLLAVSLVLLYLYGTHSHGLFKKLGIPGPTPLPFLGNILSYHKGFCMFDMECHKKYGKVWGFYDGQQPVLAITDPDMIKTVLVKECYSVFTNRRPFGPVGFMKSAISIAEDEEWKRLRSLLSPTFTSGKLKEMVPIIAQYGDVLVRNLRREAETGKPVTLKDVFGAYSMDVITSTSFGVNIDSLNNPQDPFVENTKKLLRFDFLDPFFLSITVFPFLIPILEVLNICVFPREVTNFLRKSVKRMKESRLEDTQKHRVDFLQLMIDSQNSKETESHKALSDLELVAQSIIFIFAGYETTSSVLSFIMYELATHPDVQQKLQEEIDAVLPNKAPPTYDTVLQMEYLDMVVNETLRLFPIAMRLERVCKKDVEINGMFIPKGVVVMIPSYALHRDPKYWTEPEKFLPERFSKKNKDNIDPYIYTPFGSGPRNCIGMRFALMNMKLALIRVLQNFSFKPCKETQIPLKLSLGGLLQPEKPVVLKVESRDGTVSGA
Method in brief: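 Baculovirus-insect-cell microsomes expressing the human CYP (1 mg/ml protein) were incubated with [14C]rivoglitazone (20 μM) in 50 mM potassium phosphate (pH 7.4) or 100 mM Tris-HCl (pH 7.5) with an NADPH-generating system (2 mM NADP+, 20 mM glucose 6-phosphate, 2 units/ml G6PDH, 10 mM MgCl2) for 2 h at 37°C. Insect-cell control supersomes served as the control. Reactions were stopped with acetonitrile, and the concentrated supernatants were analysed by radio-HPLC, LC-MS and LC-MS/MS.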

Cytochrome P450 2C9 [4] = biological target: T1, Cytochrome P450 2C9; assay: Activity of human CYP2C9 expressed in microsomes isolated from baculovirus infected insect cell assessed as enzyme-mediated 5-hydroxy-5-(4-((6-methoxy-1-methyl-1H-benzo[d]imidazol-2-yl)methoxy)benzyl)thiazolidine-2,4-dione formation at 20 uM after 2 hrs by radio-HPLC/LC-MS/MS analysis in presence of NADPH-generating system and NADPH-generating system/SAM; format: ADME
Liver microsome [5] = assay: Drug metabolism in Sprague-Dawley rat liver microsomes assessed as formation of 5-(4-((6-methoxy-1H-benzo[d]imidazol-2-yl)methoxy)benzyl)thiazolidine-2,4-dione at 20 uM after 2 hrs by radio-HPLC/LC-MS/MS analysis in presence of NADPH-generating system and NADPH-generating system/SAM; format: ADME
[6] = Drug metabolism in cynomolgus monkey liver microsomes assessed as formation of 2-hydroxy-3-(4-((6-methoxy-1-methyl-1H-benzo[d]imidazol-2-yl)methoxy)phenyl)propanamide at 20 uM after 2 hrs by radio-HPLC/LC-MS/MS analysis in presence of NADPH-generating system and NADPH-generating system/SAM; format: ADME, Macaca fascicularis
[7] = biological target: T3, UDP-glucuronosyltransferase 1A3 (Homo sapiens, UniProt P35503); assay: Activity of human UGT1A3 expressed in microsomes isolated from baculovirus infected insect cell assessed as enzyme-mediated 2-amino-3-((1-carboxy-2-(4-((6-methoxy-1-methyl-1H-benzo[d]imidazol-2-yl)methoxy)phenyl)ethyl)disulfanyl)propanoic acid formation at 20 uM after 4 hrs by radio-HPLC/LC-MS/MS analysis in presence of UDPGA and UDPGA/SAM; format: ADME; method in brief: as §1
T3 sequence (P35503 whole entry): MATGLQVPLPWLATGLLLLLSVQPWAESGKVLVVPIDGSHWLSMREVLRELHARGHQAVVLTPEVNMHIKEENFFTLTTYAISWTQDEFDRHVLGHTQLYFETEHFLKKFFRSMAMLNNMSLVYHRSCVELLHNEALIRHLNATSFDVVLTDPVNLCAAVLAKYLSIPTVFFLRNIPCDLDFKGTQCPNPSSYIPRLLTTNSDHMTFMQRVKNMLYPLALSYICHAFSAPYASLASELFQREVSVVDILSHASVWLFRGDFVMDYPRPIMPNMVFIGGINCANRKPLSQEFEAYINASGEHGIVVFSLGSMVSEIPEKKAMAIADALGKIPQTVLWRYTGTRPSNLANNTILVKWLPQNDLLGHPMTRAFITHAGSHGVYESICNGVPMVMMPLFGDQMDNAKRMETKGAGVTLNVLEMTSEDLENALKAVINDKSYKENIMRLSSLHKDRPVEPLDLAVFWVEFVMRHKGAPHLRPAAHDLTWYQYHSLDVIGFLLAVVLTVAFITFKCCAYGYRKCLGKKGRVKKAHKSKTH

[8] = Drug metabolism in rat hepatocytes assessed as formation of (2S,3S,4S,5R,6R)-6-((1-carboxy-2-(4-((6-methoxy-1-methyl-1H-benzo[d]imidazol-2-yl)methoxy)phenyl)ethylthio)carbonylamino)-3,4,5-trihydroxytetrahydro-2H-pyran-2-carboxylic acid at 30 uM after 3 hrs by radio-HPLC/LC-MS/MS analysis in presence of UDPGA and UDPGA/SAM; format: ADME, cell-based, Hepatocyte
Liver microsome [9] = assay: Drug metabolism in Sprague-Dawley rat liver microsomes assessed as formation of 2-hydroxy-3-(4-((6-methoxy-1-methyl-1H-benzo[d]imidazol-2-yl)methoxy)phenyl)propanamide at 20 uM after 2 hrs by radio-HPLC/LC-MS/MS analysis in presence of NADPH-generating system and NADPH-generating system/SAM; format: ADME

For `COc1ccc2nc(COc3ccc(C[14CH]4SC(=O)NC4=O)cc3)n(C)c2c1.Cl` (racemic), the Drug metabolism (Cytochrome P450 2C9 [1]) was “metabolite_detected”, the Drug metabolism [2] was “metabolite_not_detected” and the Drug metabolism [3] was “metabolite_detected”. The Drug metabolism (Cytochrome P450 3A4) was “metabolite_not_detected”, the Drug metabolism (Cytochrome P450 2C9 [4]) was “metabolite_detected” and the Drug metabolism (Liver microsome [5]) was “metabolite_detected”. The Drug metabolism [6] was “metabolite_detected”, the Drug metabolism [7] was “metabolite_not_detected” and the Drug metabolism [8] was “metabolite_detected”. For the same molecule, the Drug metabolism (Liver microsome [9]) was “metabolite_detected”.
